{"data": "Results from different studies", "matrix": "plasma", "note": "Compare with care: the assays were run in different laboratories."}
{"SMILES": "C#C[C@]1(COP(=O)(O)OP(=O)(O)OP(=O)(O)O)O[C@@H](n2cnc3c(N)nc(F)nc32)C[C@@H]1O", "host": "human", "route": "oral", "dose": "15 mg", "setting": "single dose", "half-life [h]": 161}
{"SMILES": "C[C@@H](Nc1cc(F)cc(F)c1)c1cc(C(=O)N(C)C)cc2c(=O)cc(N3CCOCC3)oc12", "host": "human", "route": "oral", "dose": "60 mg", "setting": "patients", "half-life [h]": 5.2}
{"SMILES": "CO[C@H]1/C=C\\C=C(/C)C(=O)NC2=CC(=O)C(NCCN(C)C)=C(C[C@@H](C)C[C@H](OC)[C@H](O)[C@@H](C)/C=C(\\C)[C@@H]1OC(N)=O)C2=O", "host": "human", "route": "intravenous", "setting": "patients, infusion", "half-life [h]": 22.3}
{"SMILES": "COc1ccc([C@@H]2CN(C(=O)[C@@H](O)CO)C[C@@]2(C)[C@@H](C)O)cc1OC1CN(c2ccc(C)cn2)C1", "host": "human", "route": "oral", "dose": "1.5 mg", "setting": "single dose, healthy volunteers", "half-life [h]": 13.5}
{"SMILES": "CO[C@H]1CC[C@H](N2C(=O)CNc3ncc(-c4ccc(C(C)(C)O)nc4)nc32)CC1", "host": "human", "route": "oral", "dose": "7.5 mg", "setting": "patients", "half-life [h]": 7.68}
{"SMILES": "CS(=O)(=O)n1cc2c(n1)CN([C@H]1CO[C@H](c3cc(F)ccc3F)[C@@H](N)C1)C2", "host": "male human", "route": "oral", "dose": "10 mg", "setting": "single dose, fasted", "half-life [h]": 49.9}
{"SMILES": "COCCOc1cnc2ccn([C@H](C)c3nnc4c(F)cc(-c5cnn(C)c5)cn34)c(=O)c2c1", "host": "human", "route": "oral", "dose": "50 mg", "setting": "multiple doses, once daily, patients", "half-life [h]": 15.3}
{"SMILES": "Cn1cc(-c2ccc(S(=O)(=O)[C@@H]3C[C@@H](C(=O)NC4(C#N)CC4)N(C(=O)C4(C(F)(F)F)CC4)C3)c(C(F)(F)F)c2)cn1", "host": "human", "route": "oral", "dose": "100 mg", "setting": "single dose, fed, healthy volunteers", "half-life [h]": 8.8}
{"SMILES": "Nc1cc(C(F)(F)F)c(-c2cc(N3CCOCC3)nc(N3CCOCC3)n2)cn1", "host": "human", "route": "oral", "dose": "25 mg/day", "setting": "patients", "half-life [h]": 36.8}
{"SMILES": "CC(C)[C@](O)(c1ccc2cc(OC(F)F)c(OC(F)F)cc2c1)c1c[nH]nn1", "host": "female human", "route": "oral", "dose": "600 mg", "setting": "single dose", "half-life [h]": 8.4}
{"SMILES": "c1cnc2ccc(Nc3nc(NC4CC4)c4nc[nH]c4n3)cc2c1", "host": "human", "route": "oral", "dose": "100 mg/m²", "setting": "patients", "half-life [h]": 3.6}
{"SMILES": "CC(C)(O)c1ccccc1-c1ccc2[nH]c(/C=C/c3ccc(C(F)(F)F)cc3)nc2c1", "host": "male human", "route": "oral", "dose": "225 mg", "setting": "single dose, fasted, healthy volunteers", "half-life [h]": 85.9}
{"SMILES": "O=C(/C=C/c1cccc(S(=O)(=O)Nc2ccccc2)c1)NO", "host": "human", "route": "intravenous", "dose": "2000 mg/m²", "setting": "patients", "half-life [h]": 1.42}
{"SMILES": "COc1ccc(-n2nc(C(N)=O)c3c2C(=O)N(c2ccc(N4CCCCC4=O)cc2)CC3)cc1", "host": "human", "route": "oral", "dose": "10 mg", "setting": "single dose, healthy volunteers", "half-life [h]": 12.7}
{"SMILES": "CCNCCCNC/C=C\\CNCCCNCC", "host": "human", "route": "intravenous", "dose": "200 mg", "setting": "patients, infusion", "half-life [h]": 0.14}
{"SMILES": "COc1cc(C(=O)NC2CCN(C)CC2)c(F)cc1Nc1ncc(C(F)(F)F)c(Oc2cccc3c2C(=O)N(C)C3)n1", "host": "human", "route": "oral", "dose": "10 mg", "setting": "multiple doses, once daily, patients", "half-life [h]": 25.8}
{"SMILES": "CO[C@@H]1[C@H](OC(=O)N2CC(CCN3CCOCC3)C2)CC[C@]2(CO2)[C@H]1[C@@]1(C)O[C@@H]1CC=C(C)C", "host": "human", "route": "subcutaneous", "dose": "4.8 mg", "setting": "single dose, healthy volunteers", "half-life [h]": 0.91}
{"SMILES": "CC(C)(Sc1ccncc1-c1ccc(C#N)c2ccccc12)C(=O)O", "host": "male human", "route": "oral", "dose": "5 mg", "setting": "single dose, fasted, healthy volunteers", "half-life [h]": 14.2}
{"SMILES": "NS(=O)(=O)NCCNc1nonc1C(=NO)Nc1ccc(F)c(Br)c1", "host": "human", "route": "oral", "dose": "600 mg", "setting": "multiple doses, twice daily, steady state, patients", "half-life [h]": 3.3}
{"SMILES": "O=C(Nc1c(Cl)cncc1Cl)c1ccc(OC(F)F)c(OCC2CC2)c1", "host": "human", "route": "oral", "dose": "0.375 mg", "setting": "single dose", "half-life [h]": 19.7}
{"SMILES": "Cc1nc(C(=O)NCC(=O)O)c(O)c2ccc(Oc3ccccc3)cc12", "host": "human", "route": "oral", "dose": "100 mg", "setting": "single dose, healthy volunteers", "half-life [h]": 11.7}
{"SMILES": "COc1ccc(Oc2cc(N(C)CCOc3ccc(CC4SC(=O)NC4=O)cc3)ncn2)cc1 (centres unmarked)", "host": "male human", "route": "oral", "dose": "0.5 mg", "setting": "multiple doses, once daily, steady state", "half-life [h]": 7.06}
{"SMILES": "CCOc1cc([C@@H](CS(C)(=O)=O)N2C(=O)c3cccc(NC(C)=O)c3C2=O)ccc1OC", "host": "human", "route": "oral", "dose": "30 mg", "setting": "single dose, healthy volunteers", "half-life [h]": 8.08}
{"SMILES": "CS(=O)(=O)CCC#N", "host": "human", "route": "oral", "dose": "100 mg", "setting": "multiple doses, once daily", "half-life [h]": 16}
{"SMILES": "CCOc1ccc(Cc2cc([C@@H]3O[C@H](CO)[C@@H](O)[C@H](O)[C@H]3O)ccc2Cl)cc1", "host": "human", "route": "oral", "dose": "10 mg", "setting": "multiple doses, steady state, healthy volunteers", "half-life [h]": 10.4}
{"SMILES": "CC(C)n1cc(C#N)c2cc(-n3cc(C(=O)O)cn3)ccc21", "host": "human", "route": "oral", "dose": "50 mg", "setting": "single dose, fasted, healthy volunteers", "half-life [h]": 7.1}
